Data reported in ChEMBL document CHEMBL3351997, “Synthesis of novel tylophorine derivatives and evaluation of their anti-inflammatory activity” (ACS Med Chem Lett, 2014).

Experiments:
T-cell [1] = experiment: Induction of Foxp3 expression in B6 Foxp3-GFP mouse CD4-positive T cells assessed as increase in iTregs at 100 nM after 3 days by flow cytometry; assay type: functional
Outline: (§1)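 Naive CD4+ T cells were sorted from B6 Foxp3-GFP reporter mice and cultured with compound plus TGF-β (5 ng/mL) for 3 days. Harvested cells were read by flow cytometry as the percentage of GFP+ (Foxp3+) iTregs. Values are mean ± SD of at least three independent experiments, each run in duplicate.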

RAW264.7 [2] = experiment: Antiinflammatory activity against mouse RAW264.7 cells assessed as inhibition of LPS-induced TNFalpha production after 6 hrs by ELISA; assay type: functional, cell-based; details: RAW264.7, 6 h
[3] = Antiinflammatory activity against BALB/c mouse splenocytes assessed as inhibition of LPS-induced TNFalpha production after 4 hrs by ELISA; assay type: functional, cell-based; details: Splenocyte
Outline: (§2)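 Splenocytes from BALB/c mice were cultured with LPS (100 ng/mL) plus compound for 4 h or 24 h. TNF-α in the supernatants was measured by ELISA. Values are mean ± SD of at least three independent experiments, each run in duplicate.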

[4] = Antiinflammatory activity against BALB/c mouse splenocytes assessed as inhibition of LPS-induced TNFalpha production after 24 hrs by ELISA; assay type: functional, cell-based; details: Splenocyte; outline: as §2
RAW264.7 [5] = experiment: Cytotoxicity against mouse RAW264.7 cells after 48 hrs by MTT assay; assay type: cell-based; details: RAW264.7, 48 h
Outline: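 Raw 264.7 murine macrophages were cultured with a range of compound concentrations for 48 h, with vehicle-treated cells as control. The 50% cytotoxic concentration (CC50) was determined, with values representative of three experiments.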

T-cell [6] = experiment: Induction of Foxp3 expression in B6 Foxp3-GFP mouse CD4-positive T cells assessed as increase in iTregs at 1 uM after 3 days by flow cytometry; assay type: functional; outline: as §1
T-cell [7] = experiment: Inhibition of Foxp3 expression in B6 Foxp3-GFP mouse CD4-positive T cells assessed as iTregs at 100 nM after 3 days by flow cytometry; assay type: functional; details: for inhibition at 0.1 µM: Mus musculus, T-cell, 72 h; outline: as §1
[8] = Solubility of the compound in water; assay type: physicochemical; details: buffer
T-cell [9] = experiment: Induction of Foxp3 expression in B6 Foxp3-GFP mouse CD4-positive T cells at 1 nM after 3 days by flow cytometry in presence of 5 ng/ml TGF-beta; assay type: functional; outline: as §1
T-cell [10] = experiment: Induction of Foxp3 expression in B6 Foxp3-GFP mouse CD4-positive T cells at 1 nM after 3 days by flow cytometry in presence of 5 ng/ml TGF-beta (reference value: 37.15 %); assay type: functional; outline: as §1
T-cell [11] = experiment: Induction of Foxp3 expression in B6 Foxp3-GFP mouse CD4-positive T cells at 10 nM after 3 days by flow cytometry in presence of 5 ng/ml TGF-beta (reference value: 37.15 %); assay type: functional; outline: as §1
T-cell [12] = experiment: Induction of Foxp3 expression in B6 Foxp3-GFP mouse CD4-positive T cells at 100 nM after 3 days by flow cytometry in presence of 5 ng/ml TGF-beta (reference value: 37.15 %); assay type: functional; outline: as §1
T-cell [13] = experiment: Induction of Foxp3 expression in B6 Foxp3-GFP mouse CD4-positive T cells at 1 uM after 3 days by flow cytometry in presence of 5 ng/ml TGF-beta (reference value: 37.15 %); assay type: functional; outline: as §1
RAW264.7 [14] = experiment: Cytotoxicity against mouse RAW264.7 cells assessed as cell death at 1 uM after 48 hrs by MTT assay; assay type: cell-based; details: raw264.7, 48 h
[15] = Solubility of the compound in DMSO; assay type: physicochemical

| Compound | IC50 (RAW264.7 [2]) [µM] | IC50 [3] [µM] | IC50 [4] [µM] | IC50 (RAW264.7 [5]) [µM] | Activity (T-cell [6]) [%] | further results |
| --- | --- | --- | --- | --- | --- | --- |
| COc1cc2c3c(c4cc(OC)c(OC)cc4c2cc1OC)[C@H](O)[C@H]1CCCN1C3 | 0.817 | 0.61 | 0.965 | 1.16 | – | Activity (T-cell [1]): 5% |
| COC(=O)[C@@H]1CCCN1Cc1cc2cc(OC)c(OC)cc2c2cc(OC)c(OC)cc12 | 216 | 153 | 275 | 469 | 19 | – |
| COc1cc2c3c(c4cc(OC)c(OC)cc4c2cc1OC)CN1CCCC1C3.O=C(O)c1ccccc1 (centres undefined) [TYLOPHORINE BENZOIC ACID SALT] | – | – | – | – | – | inhibition (INH) (T-cell [7]): 1% |
| COc1cc2cc(CN3CCCCC3C(=O)O)c3cc(OC)c(OC)cc3c2cc1OC (centres undefined) | 354 | 292 | 389 | 357 | 0.7 | – |
| COc1cc2c3c(c4cc(OC)c(OC)cc4c2cc1OC)[C@@H](O)[C@@H]1CCCN1C3 | 0.35 | 0.37 | 1.29 | 1.06 | – | Activity (T-cell [1]): 29% |
| COc1cc2cc(C(=O)NCCCCCCO)c3cc(OC)c(OC)cc3c2cc1OC | 236 | 251 | 317 | 305 | 7 | – |
| COC(=O)C1CCCCN1C(=O)c1cc2cc(OC)c(OC)cc2c2cc(OC)c(OC)cc12 (centres undefined) | 227 | 301 | 329 | 116 | 7 | – |
| COc1cc2c3c(c4cc(OC)c(OC)cc4c2cc1OC)CN1CCCC1C3.I (centres undefined) [TYLOPHORINE HYDROIODIDE] | – | – | – | – | – | inhibition (INH) (T-cell [7]): 12% |
| COC(=O)[C@@H]1CCCN1C(=O)c1cc2cc(OC)c(OC)cc2c2cc(OC)c(OC)cc12 | 217 | 211 | 363 | 320 | 5 | – |
| COC(=O)CCCCCNCc1cc2cc(OC)c(OC)cc2c2cc(OC)c(OC)cc12 | 227 | 115 | 213 | 515 | 47 | – |
| COc1cc2c3c(c4cc(OC)c(OC)cc4c2cc1OC)CN1CCCC1C3.O=C(O)c1ccc(O)cc1 (centres undefined) [TYLOPHORINE P-HYDROXYBENZOIC ACID SALT] | 0.511 | 0.76 | 0.972 | 0.651 | – | inhibition at 0.1 µM (T-cell [7]): 5% |
| CC1(C)C2CC[C@]1(S(=O)(=O)O)C(=O)C2.COc1cc2c3c(c4cc(OC)c(OC)cc4c2cc1OC)CN1CCCC1C3 (centres undefined) | 0.027 | 0.03 | 0.338 | 0.033 | – | inhibition at 0.1 µM (T-cell [7]): 2% |
| COc1cc2c3c(c4cc(OC)c(OC)cc4c2cc1OC)CN1CCCC1C3.O=C(O)c1ccccc1O (centres undefined) [TYLOPHORINE SALICYLIC ACID SALT] | – | – | – | – | – | inhibition (INH) (T-cell [7]): 4% |
| COc1cc2c3c(c4cc(OC)c(OC)cc4c2cc1OC)CN1CCCC1C3 (racemic) [(+/-)-TYLOPHORINE] | – | – | – | – | – | inhibition (INH) (T-cell [7]): 34% |
| COc1cc2c3c(c4cc(OC)c(OC)cc4c2cc1OC)CN1CCCC1C3.O=C(O)CC(O)C(=O)O (centres undefined) [TYLOPHORINE 2-HYDROXYSUCCINIC ACID SALT] | – | – | – | – | – | solubility [8]: soluble |
| COc1cc(/C=C/C(=O)O)ccc1O.COc1cc2c3c(c4cc(OC)c(OC)cc4c2cc1OC)CN1CCCC1C3 (centres undefined) | 0.135 | 0.213 | 0.329 | 0.093 | – | Activity (T-cell [1]): 0.8% |
| COc1cc2c3c(c4cc(OC)c(OC)cc4c2cc1OC)CN1CCC[C@H]1C3 [(S)-TYLOPHORINE] | – | – | – | – | – | inhibition at 0.1 µM (T-cell [7]): 44% |
| COc1cc2c3c(c4cc(OC)c(OC)cc4c2cc1OC)[C@@H](O)[C@H]1CCCN1C3 | 0.238 | 0.133 | 0.783 | 0.242 | – | Activity (T-cell [1]): 12% |
| COC(=O)CCCCCNC(=O)c1cc2cc(OC)c(OC)cc2c2cc(OC)c(OC)cc12 | 241 | 156 | 257 | 423 | 16 | – |
| COc1cc2cc(CN3CCCCC3CO)c3cc(OC)c(OC)cc3c2cc1OC (centres undefined) | 41 | 38 | 92 | 513 | 41 | Activity (T-cell [9]): 100%; Activity (T-cell [10]): 40.42%; Activity (T-cell [11]): 41.25%; Activity (T-cell [12]): 51.92%; Activity (T-cell [13]): 73.94% |
| COc1cc2c3c(c4cc(OC)c(OC)cc4c2cc1OC)CN1CCCC1C3.Nc1ccc(S(=O)(=O)O)cc1 (centres undefined) [TYLOPHORINE P-AMINOBENZENESULFONIC ACID SALT] | 0.248 | 0.215 | 0.193 | 0.175 | – | inhibition at 0.1 µM (T-cell [7]): 3% |
| COc1cc2c3c(c4cc(OC)c(OC)cc4c2cc1OC)[C@H](O)[C@@H]1CCCN1C3 | 0.036 | 0.02 | 0.097 | 0.053 | – | Activity (T-cell [1]): 39%; Activity (T-cell [12]): 40%; Activity (RAW264.7 [14]): Toxic; solubility [15]: soluble |
| COc1cc2c3c(c4cc(OC)c(OC)cc4c2cc1OC)CN1CCCC1C3.O=C(O)c1cc(S(=O)(=O)O)ccc1O (centres undefined) | 0.283 | 0.21 | 0.16 | 0.16 | – | Activity (T-cell [1]): 29% |
| COc1cc2cc(CN3CCC[C@H]3CO)c3cc(OC)c(OC)cc3c2cc1OC | 307 | 265 | 304 | 422 | 0.2 | – |
| COc1cc2cc(CN3CCC(O)CC3)c3cc(OC)c(OC)cc3c2cc1OC | 231 | 265 | 273 | 132 | 5 | – |
| COc1cc2cc(CN3CCC[C@H]3C(=O)O)c3cc(OC)c(OC)cc3c2cc1OC | 200 | 234 | 231 | 418 | 2 | – |
